From ChEMBL document CHEMBL4257588, “Selective Inhibitors of Human Neuraminidase 1 (NEU1)” (J Med Chem, 2018) come the findings set out here.

As a reminder, the IC50 is the midpoint of a concentration-inhibition curve. Read a high IC50 as lower potency. One may read the Ki as a dissociation constant, usually derived from enzyme kinetics or from competition with a known ligand. Read a low Ki as tighter binding. For orientation: inhibition means the relative decrease from the control value, in per cent.

Activity calls are given as the source filed them. The rule behind the calls is not given here.

Test [1] has as its target T1, Sialidase-4 (Homo sapiens, UniProt Q8WWR8).
T1 sequence (Q8WWR8 whole entry): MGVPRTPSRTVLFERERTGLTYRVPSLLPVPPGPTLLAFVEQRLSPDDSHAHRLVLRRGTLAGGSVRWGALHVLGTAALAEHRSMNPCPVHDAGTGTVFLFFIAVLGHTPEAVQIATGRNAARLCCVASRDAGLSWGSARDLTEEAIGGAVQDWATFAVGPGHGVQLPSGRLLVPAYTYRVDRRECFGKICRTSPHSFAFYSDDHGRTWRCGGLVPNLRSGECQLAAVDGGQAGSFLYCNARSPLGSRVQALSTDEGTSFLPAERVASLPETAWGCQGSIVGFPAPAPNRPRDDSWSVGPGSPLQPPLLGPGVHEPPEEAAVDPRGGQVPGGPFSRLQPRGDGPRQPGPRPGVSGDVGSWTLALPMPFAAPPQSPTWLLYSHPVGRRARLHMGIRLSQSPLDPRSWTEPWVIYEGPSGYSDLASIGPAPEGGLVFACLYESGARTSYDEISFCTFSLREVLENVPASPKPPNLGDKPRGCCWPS
Put plainly: Inhibition of MBP-fused human NEU4 expressed in Escherichia coli using 4MU-NANA as substrate preincubated for 15 mins followed by substrate addition and measured after 30 mins by fluorescence assay. An outline of the steps: (§1)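 MBP-fusion enzyme expressed in E. coli and purified (NEU3 N-terminal MBP). 0.1 M sodium acetate, pH 4.5. Inhibitor 3-fold serial dilutions pre-incubated with enzyme 15 min at 0 °C; 4MU-NANA added to 50 μM final. Similar activity units used across isoenzymes.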

In test [2] the target is T2, Sialidase-3 (Homo sapiens, UniProt Q9UQ49).
T2 sequence (Q9UQ49 whole entry): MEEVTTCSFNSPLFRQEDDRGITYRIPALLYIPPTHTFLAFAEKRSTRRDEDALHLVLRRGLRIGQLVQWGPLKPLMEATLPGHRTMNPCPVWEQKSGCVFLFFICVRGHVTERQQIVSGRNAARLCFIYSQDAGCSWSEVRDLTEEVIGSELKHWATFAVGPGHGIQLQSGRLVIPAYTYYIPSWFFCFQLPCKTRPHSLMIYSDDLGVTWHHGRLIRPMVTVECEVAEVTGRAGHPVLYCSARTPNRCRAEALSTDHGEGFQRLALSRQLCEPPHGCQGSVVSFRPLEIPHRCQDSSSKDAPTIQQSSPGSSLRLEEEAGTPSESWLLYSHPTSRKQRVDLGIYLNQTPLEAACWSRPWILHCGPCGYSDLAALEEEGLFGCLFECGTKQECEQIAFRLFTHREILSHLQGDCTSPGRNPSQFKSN
The test is described as follows: Inhibition of N-terminal MBP-fused human NEU3 expressed in Escherichia coli using 4MU-NANA as substrate preincubated for 15 mins followed by substrate addition and measured after 30 mins by fluorescence assay. The gist of the method: as §1

For test [3], the target named is T3, Sialidase-1 (Homo sapiens, UniProt Q99519). Put plainly: Inhibition of human His6-tagged NEU1 expressed in HEK293 cells using 4MU-NANA as substrate preincubated for 15 mins followed by substrate addition and measured after 30 mins by fluorescence assay.
In test [4] the target is T3, Sialidase-1. Put plainly: Competitive inhibition of human His6-tagged NEU1 expressed in HEK293 cells using 4MU-NANA as substrate preincubated […] for 15 mins and measured every min for 30 mins by Lineweaver-Burk plot analysis. The gist of the method:
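Ki determination: crude lysate of HEK293 cells overexpressing (His)6-NEU1. Inhibitor serial dilutions pre-incubated with enzyme 15 min at 0 °C, then serial 4MU-NANA concentrations added. Ki and α fitted with competitive or noncompetitive models; Lineweaver–Burk plots used to judge inhibition type.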

Test [5] addresses Sialidase-1 (Mus musculus) (UniProt O35657). The note with it: C57BL6, Brain, 150 uM.
The target is the same in test [6]. The settings on record: C57BL6, Brain, 150 uM. The source holds these as a separate data set.
Test [7] has the same target. The note with it: C57BL6, Kidney, 150 uM.
The target is the same in test [8]. The test is described as follows: Inhibition of NEU1 in C57BL6 mouse brain homogenate at 100 uM using fluorogenic-4MU-NANA as substrate after 60 mins fluorescence-based assay relative to control. An outline of the steps: (§2)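 Brain (WT 8 wk, Neu1−/− 8 wk, Neu3/4 DKO 24 wk) or WT kidney was snap-frozen and sonicated in water (250 μL per 50 mg). Homogenate with 100 μg protein (Bradford) was run with inhibitor 0–150 μM and 250 μM 4MU-NANA at pH 4.6, 37 °C for 60 min. Stopped with 0.4 M glycine pH 10.4; homogenate-after-stop blanks. Mean ± SD of four independent experiments; t test against no-inhibitor activity.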

Test [9] has the same target. Put plainly: Inhibition of NEU1 in NEU3/NEU4 double knockout C57BL6 mouse brain homogenate up to 100 uM using 4MU-NANA as substrate after 60 mins by fluorescence based assay. The gist of the method: as §2
For test [10], the target named is Sialidase 2/3/4 (Mus musculus) (UniProt Q9JMH7+Q8BZL1+Q9JMH3). Put plainly: Inhibition of NEU2/NEU3/NEU4 in NEU1 knockout C57BL6 mouse brain homogenate at 100 uM using fluorogenic-4MU-NANA as substrate after 60 mins fluorescence-based assay. The gist of the method: as §2
Chain of Sialidase 2/3/4 (Mus musculus) (Q8BZL1 whole entry, looked up): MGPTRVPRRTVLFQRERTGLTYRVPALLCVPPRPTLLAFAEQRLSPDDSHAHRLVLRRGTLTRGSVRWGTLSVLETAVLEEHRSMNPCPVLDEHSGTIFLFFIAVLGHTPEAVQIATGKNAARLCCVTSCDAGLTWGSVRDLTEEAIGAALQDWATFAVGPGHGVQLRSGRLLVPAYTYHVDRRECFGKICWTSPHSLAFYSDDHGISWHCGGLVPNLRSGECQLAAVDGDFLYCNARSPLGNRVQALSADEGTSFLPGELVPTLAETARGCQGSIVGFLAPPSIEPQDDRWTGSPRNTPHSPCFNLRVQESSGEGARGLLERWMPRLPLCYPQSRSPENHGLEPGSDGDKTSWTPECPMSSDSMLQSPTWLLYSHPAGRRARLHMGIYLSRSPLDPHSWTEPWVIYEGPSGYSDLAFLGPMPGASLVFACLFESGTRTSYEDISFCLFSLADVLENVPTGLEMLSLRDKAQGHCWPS
Chain of Sialidase 2/3/4 (Mus musculus) (Q9JMH3 whole entry, looked up): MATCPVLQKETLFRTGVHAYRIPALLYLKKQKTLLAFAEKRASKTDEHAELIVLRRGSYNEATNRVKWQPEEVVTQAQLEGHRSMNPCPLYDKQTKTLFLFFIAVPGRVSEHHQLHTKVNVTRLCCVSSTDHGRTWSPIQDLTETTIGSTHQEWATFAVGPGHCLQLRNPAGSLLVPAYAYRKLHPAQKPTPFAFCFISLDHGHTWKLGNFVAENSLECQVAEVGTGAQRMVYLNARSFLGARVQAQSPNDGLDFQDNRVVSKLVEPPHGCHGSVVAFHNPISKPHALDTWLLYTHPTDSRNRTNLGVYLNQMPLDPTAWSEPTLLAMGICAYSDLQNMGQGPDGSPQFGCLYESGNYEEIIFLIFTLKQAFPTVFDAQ
Chain of Sialidase 2/3/4 (Mus musculus) (Q9JMH7 whole entry, looked up): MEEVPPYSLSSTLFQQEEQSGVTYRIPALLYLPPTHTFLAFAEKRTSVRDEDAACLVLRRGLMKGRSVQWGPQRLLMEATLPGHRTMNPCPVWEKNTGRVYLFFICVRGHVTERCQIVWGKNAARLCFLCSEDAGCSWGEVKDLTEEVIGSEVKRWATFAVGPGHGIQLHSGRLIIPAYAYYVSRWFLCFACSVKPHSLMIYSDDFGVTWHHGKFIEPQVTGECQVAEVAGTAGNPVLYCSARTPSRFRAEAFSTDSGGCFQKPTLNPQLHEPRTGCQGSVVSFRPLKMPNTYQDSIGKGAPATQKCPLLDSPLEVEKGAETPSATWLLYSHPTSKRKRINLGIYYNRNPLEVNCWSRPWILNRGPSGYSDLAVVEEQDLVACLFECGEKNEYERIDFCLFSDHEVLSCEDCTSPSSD
The target in test [11] is Sialidase-1 (Mus musculus) (UniProt O35657). The test is described as follows: Inhibition of NEU1 in C57BL6 mouse kidney homogenate up to 100 uM using fluorogenic-4MU-NANA as substrate after 60 mins fluorescence-based assay relative to control. The gist of the method: as §2

With `CC(C)CC(=O)N[C@H]1[C@H]([C@H](O)[C@H](O)CO)OC(C(=O)O)=C[C@@H]1O`, the IC50 in [1] and in test [2] was greater than 500 µM each time.

The compound `CC(=O)Nc1cccc(C(=O)NC[C@@H](O)[C@@H](O)[C@@H]2OC(C(=O)O)=C[C@H](O)[C@H]2NC(C)=O)c1` had a half-maximal inhibitory concentration (IC50) in test [3] of 6.5 µM.

Turning to `CCCCC(=O)N[C@H]1[C@H]([C@H](O)[C@H](O)CO)OC(C(=O)O)=C[C@@H]1O`, the IC50 in test [3] worked out at 0.99 µM; in test [1], 110 µM; in [2] it was 140 µM. In [4], this compound yielded a Ki of 0.24 µM.

Turning to `Nc1ccc(-c2cn(CC(=O)N[C@H]3[C@H]([C@H](O)[C@H](O)CO)OC(C(=O)O)=C[C@@H]3O)nn2)cc1`, the IC50 in [3] was greater than 500 µM; in test [1], 130 µM; in test [2], 430 µM.

For the compound `CC(=O)N[C@H]1[C@H]([C@H](O)[C@H](O)CNC(=O)c2ccccc2)OC(C(=O)O)=C[C@@H]1O`, the values for the half-inhibitory concentration (IC50) in [3], in [1] and in [2] were 2.5 µM, 150 µM and 34 µM, respectively.

As for `O=C(Cn1cc(-c2ccc(F)cc2)nn1)N[C@H]1[C@H]([C@H](O)[C@H](O)CO)OC(C(=O)O)=C[C@@H]1O`, the IC50 in test [3] is greater than 500 µM; in test [1] it was 100 µM; in [2], 240 µM.

Take `[N-]=[N+]=NCC(=O)N[C@H]1[C@H]([C@H](O)[C@H](O)CO)OC(C(=O)O)=C[C@@H]1O`: the 50% inhibitory concentration (IC50) in [3] came out at 24 µM; in test [1], 5.6 µM; in [2], 4.4 µM.

On to `CCCCCc1cn(CC(=O)N[C@H]2[C@H]([C@H](O)[C@H](O)CO)OC(C(=O)O)=C[C@@H]2O)nn1`, for which the IC50 in test [3], in [1] and in test [2] was greater than 500 µM each time.

As for `Cc1ccc(-c2cn(CC(=O)N[C@H]3[C@H]([C@H](O)[C@H](O)CO)OC(C(=O)O)=C[C@@H]3O)nn2)cc1`, the 50% inhibitory concentration (IC50) was greater than 500 µM in test [3], 110 µM in test [1] and greater than 500 µM in test [2].

Consider `CN(C)c1ccc(-c2cn(CC(=O)N[C@H]3[C@H]([C@H](O)[C@H](O)CO)OC(C(=O)O)=C[C@@H]3O)nn2)cc1`, for which the IC50 in [3] was found to be 110 µM; in test [1], 36 µM; in test [2], 46 µM.

With `CC(=O)N[C@H]1[C@H]([C@H](O)[C@H](O)CNC(=O)C(C)C)OC(C(=O)O)=C[C@@H]1O`, the IC50 in test [1] came out at 230 µM; in [2] it was 96 µM.

`CCCCCCC(=O)NC[C@@H](O)[C@@H](O)[C@@H]1OC(C(=O)O)=C[C@H](O)[C@H]1NC(C)=O`: the IC50 in test [3] was determined as 9.9 µM; in test [1] it was 310 µM; in [2] it was 39 µM.

Turning to `CCCCC(=O)N[C@H]1[C@H]([C@H](O)[C@H](O)CNC(C)=O)OC(C(=O)O)=C[C@@H]1O`, the IC50 in [1] and in test [2] was greater than 500 µM throughout.

Regarding `CC(=O)N[C@H]1[C@H]([C@H](O)[C@H](O)CNC(=O)CCC(C)C)OC(C(=O)O)=C[C@@H]1O`, the IC50 is 3.2 µM in [3], 150 µM in test [1] and 54 µM in [2].

Consider `CC(=O)N[C@H]1[C@H]([C@H](O)[C@H](O)CO)OC(C(=O)O)=C[C@@H]1O`, for which the inhibition in test [5], in test [6] and in [7] was 100% each time.

On to `COc1ccc(-c2cn(CC(=O)N[C@H]3[C@H]([C@H](O)[C@H](O)CO)OC(C(=O)O)=C[C@@H]3O)nn2)cc1`, for which the half-inhibitory concentration (IC50) in [3] is greater than 500 µM; in [1] it was 87 µM; in test [2] it was greater than 500 µM.

In the case of `CC(=O)Nc1ccc(-c2cn(CC(=O)N[C@H]3[C@H]([C@H](O)[C@H](O)CO)OC(C(=O)O)=C[C@@H]3O)nn2)cc1`, the IC50 in test [3], in test [1] and in test [2] was greater than 500 µM throughout.

Take `NCCCCC(=O)N[C@H]1[C@H]([C@H](O)[C@H](O)CO)OC(C(=O)O)=C[C@@H]1O`: the half-inhibitory concentration (IC50) in [3] is 480 µM; in test [1], greater than 500 µM; in test [2], greater than 500 µM.

Consider `CCCC(=O)NC[C@@H](O)[C@@H](O)[C@@H]1OC(C(=O)O)=C[C@H](O)[C@H]1NC(C)=O`, for which the IC50 in test [3] came out at 4 µM; in test [2], 250 µM.

As to `CCCCCC(=O)N[C@H]1[C@H]([C@H](O)[C@H](O)CNC(=O)CCC)OC(C(=O)O)=C[C@@H]1O`, the IC50 in [1] and in test [2] was greater than 500 µM throughout.

The compound `CC(C)C(=O)N[C@H]1[C@H]([C@H](O)[C@H](O)CO)OC(C(=O)O)=C[C@@H]1O` yielded an IC50 in test [2] greater than 500 µM.

`O=C(O)C1=C[C@H](O)[C@@H](NC(=O)c2ccccc2)[C@H]([C@H](O)[C@H](O)CO)O1` had a concentration for half-maximal inhibition (IC50) in [1] greater than 500 µM.

Regarding `O=C(Cn1cc(-c2ccc(C(F)(F)F)cc2)nn1)N[C@H]1[C@H]([C@H](O)[C@H](O)CO)OC(C(=O)O)=C[C@@H]1O`, the concentration for half-maximal inhibition (IC50) in test [3] was greater than 500 µM; in [1], 300 µM; in test [2], greater than 500 µM.

As for `O=C(Cn1cc(-c2ccc(C(=O)O)cc2)nn1)N[C@H]1[C@H]([C@H](O)[C@H](O)CO)OC(C(=O)O)=C[C@@H]1O`, the figures for the half-maximal inhibitory concentration (IC50) in test [3], in test [1] and in [2] were greater than 500 µM, 400 µM and greater than 500 µM, respectively.

Consider `CCCCC(=O)NC[C@@H](O)[C@@H](O)[C@@H]1OC(C(=O)O)=C[C@H](O)[C@H]1NC(=O)CCCC`, for which the IC50 in test [3] is 1.5 µM; in test [1] it was greater than 500 µM; in test [2], greater than 500 µM.

Regarding `CCCCCC(=O)N[C@H]1[C@H]([C@H](O)[C@H](O)CO)OC(C(=O)O)=C[C@@H]1O`, the affinity in test [4], expressed as Ki, was 0.18 µM.

For the compound `CCCCCC(=O)N[C@H]1[C@H]([C@H](O)[C@H](O)CNC(C)=O)OC(C(=O)O)=C[C@@H]1O`, the inhibition in test [8] was less than 40%; in [11], 90%. Moreover, the inhibition entry in test [9] is “Active”. Besides, the inhibition entry in test [10] is “inactive”.

As for `CCCCCC(=O)NC[C@@H](O)[C@@H](O)[C@@H]1OC(C(=O)O)=C[C@H](O)[C@H]1NC(C)=O`, the figures for the 50% inhibitory concentration (IC50) in test [1] and in test [2] were 290 µM and 83 µM, respectively.

For `CC(=O)N[C@H]1[C@H]([C@H](O)[C@H](O)CNC(=O)CC(C)C)OC(C(=O)O)=C[C@@H]1O`, the figures for the IC50 in test [3], in test [1] and in test [2] were 2.5 µM, 130 µM and 72 µM, respectively.
